From ChEMBL document CHEMBL1138497, “Design and synthesis of small molecule glycerol 3-phosphate acyltransferase inhibitors” (J Med Chem, 2009)

Assay: Inhibition of mitochondrial glycerol 3-phosphate acyltransferase by liquid scintillation counting
How it was run: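 Mitochondrial GPAT preparation added to start reaction in mixture of 14C-labelled glycerol 3-phosphate and palmitoyl-CoA with a range of inhibitor concentrations; acylation quantified by scintillation counting. Triplicate points; IC50 taken as inhibitor level giving 50% of activity seen with DMSO vehicle alone.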
With `CCCCCCCCCS(=O)(=O)NCc1ccccc1C(=O)O` the IC50 was 66.5 µM.
For `CCCCCS(=O)(=O)NCc1ccc(C(=O)O)cc1`, the IC50 was 252 µM.
In the case of `CCCCCS(=O)(=O)Nc1ccccc1CP(=O)(O)O`, the IC50 is reported as 129 µM.
Work on `CS(=O)(=O)Nc1ccccc1C(=O)O` yielded an IC50 of 132 µM.
Molecule `CCCCCCCCCS(=O)(=O)Nc1ccccc1CP(=O)(O)O` has an IC50 of 81.1 µM.
Work on `CCCCCS(=O)(=O)NCc1cccc(C(=O)O)c1` yielded an IC50 of 310 µM.
`CCCCCCCCCCCCCCCCS(=O)(=O)Nc1ccccc1C(=O)O` showed an IC50 of 18.3 µM.
In the case of `CCCCCS(=O)(=O)Nc1cccc(CP(=O)(O)O)c1`, the IC50 is reported as 141 µM.
For `O=C(O)c1ccc(NS(=O)(=O)c2ccc(Cl)cc2)cc1`, the IC50 was 108 µM.
`O=C(O)c1cccc(NS(=O)(=O)CCc2ccccc2)c1` showed an IC50 of 164 µM.
Molecule `O=C(O)c1cccc(NS(=O)(=O)Cc2ccccc2)c1` has an IC50 of 178 µM.
For `CCCCCCCCS(=O)(=O)Nc1cccc(P(=O)(O)O)c1`, the IC50 was 72.4 µM.
Work on `CCCCCS(=O)(=O)Nc1ccc(CP(=O)(O)O)cc1` yielded an IC50 of 148 µM.
Molecule `O=C(O)c1ccc(NS(=O)(=O)c2ccccc2)cc1` has an IC50 of 151 µM.
`CCCCCCCCCS(=O)(=O)NCc1cccc(C(=O)O)c1` showed an IC50 of 83.5 µM.
`CCCCCCCCCS(=O)(=O)Nc1ccc(Cl)cc1C(=O)O` gave an IC50 of 31.8 µM.
Molecule `O=C(O)c1cccc(NS(=O)(=O)c2ccc(Cl)cc2)c1` has an IC50 of 75.7 µM.
Work on `CCCCCCCCS(=O)(=O)Nc1ccc(F)cc1C(=O)O` yielded an IC50 of 89 µM.
Work on `CCCCCCCCCS(=O)(=O)Nc1cccc(CP(=O)(O)O)c1` yielded an IC50 of 62.8 µM.
Molecule `CCCCCCCCS(=O)(=O)Nc1ccc(O)cc1C(=O)O` has an IC50 of 116 µM.
For `O=C(O)c1ccccc1NS(=O)(=O)Cc1ccccc1`, the IC50 was 140 µM.
Molecule `O=C(O)c1ccccc1NS(=O)(=O)c1ccccc1` has an IC50 of 146 µM.
`CCCCCCCCCS(=O)(=O)Nc1cccc(C(=O)O)c1` gave an IC50 of 73.9 µM.
For `CCCCCCCCCCCCCCS(=O)(=O)Nc1ccccc1C(=O)O`, the IC50 was 17.4 µM.
For `CCCCCCCCS(=O)(=O)Nc1ccc(P(=O)(O)O)cc1`, the IC50 was 95.3 µM.
In the case of `CCCCCCCCS(=O)(=O)Nc1ccccc1P(=O)(O)O`, the IC50 is reported as 73.6 µM.
`O=C(O)c1ccc(NS(=O)(=O)Cc2ccccc2)cc1` showed an IC50 of 221 µM.
Work on `CCCCCS(=O)(=O)NCc1ccccc1C(=O)O` yielded an IC50 of 217 µM.
`O=C(O)c1cccc(NS(=O)(=O)c2ccccc2)c1` showed an IC50 of 138 µM.
In the case of `CCCCCCCCCS(=O)(=O)Nc1ccc(CP(=O)(O)O)cc1`, the IC50 is reported as 81.3 µM.
`O=C(O)c1ccccc1NS(=O)(=O)CCc1ccccc1` showed an IC50 of 152 µM.
With `CCCCCCCCCS(=O)(=O)Nc1ccccc1C(=O)O` the IC50 was 24.7 µM.
In the case of `CCCCCCCCCS(=O)(=O)Nc1ccc(C(=O)O)cc1`, the IC50 is reported as 88.9 µM.
In the case of `O=C(O)c1ccccc1NS(=O)(=O)c1ccc(Cl)cc1`, the IC50 is reported as 107 µM.
Molecule `O=C(O)c1ccc(NS(=O)(=O)CCc2ccccc2)cc1` has an IC50 of 206 µM.
Molecule `CCCCCCCCCS(=O)(=O)NCc1ccc(C(=O)O)cc1` has an IC50 of 129 µM.
